Results published in ChEMBL document CHEMBL1124354, “Potential antiatherosclerotic agents. 6. Hypocholesterolemic trisubstituted urea analogues” (J Med Chem, 1989).

Experiments:
Oryctolagus cuniculus [1] = assay: Compound was evaluated for rabbit serum cholesterol level at dose 11 mg/kg per day on day 35; format: functional
Procedure, shortened: (§1)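 Male New Zealand rabbits (2.5–3.0 kg) on rabbit pellets with 0.4% cholesterol and peanut oil for one week, then bled and grouped by plasma sterol. Drug mixed in diet (6% peanut oil) at 0.25, 0.075 or 0.025% for five weeks, about 109.6, 34.5 or 11.2 mg/kg/day. Dietary cholesterol adjusted weekly (0.30–0.35%). Aortic balloon denudation on day 7 of dosing.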

Oryctolagus cuniculus [2] = assay: Compound was evaluated for rabbit serum cholesterol levels for a dose of 110 mg/kg per day on day 21; format: functional; procedure, shortened: as §1
Oryctolagus cuniculus [3] = assay: Compound was evaluated for rabbit serum cholesterol level at dose 11 mg/kg per day on day 7; format: functional; procedure, shortened: as §1
[4] = target: T1, Sterol O-acyltransferase 1 (Rattus norvegicus) (UniProt O70536); assay: In vitro percentage inhibition against acyl coenzyme A:cholesterol acyltransferase derived from rat adrenals; parameters: concentration or dose not given beside the values; conditions: concentration not given here
T1 sequence (whole entry): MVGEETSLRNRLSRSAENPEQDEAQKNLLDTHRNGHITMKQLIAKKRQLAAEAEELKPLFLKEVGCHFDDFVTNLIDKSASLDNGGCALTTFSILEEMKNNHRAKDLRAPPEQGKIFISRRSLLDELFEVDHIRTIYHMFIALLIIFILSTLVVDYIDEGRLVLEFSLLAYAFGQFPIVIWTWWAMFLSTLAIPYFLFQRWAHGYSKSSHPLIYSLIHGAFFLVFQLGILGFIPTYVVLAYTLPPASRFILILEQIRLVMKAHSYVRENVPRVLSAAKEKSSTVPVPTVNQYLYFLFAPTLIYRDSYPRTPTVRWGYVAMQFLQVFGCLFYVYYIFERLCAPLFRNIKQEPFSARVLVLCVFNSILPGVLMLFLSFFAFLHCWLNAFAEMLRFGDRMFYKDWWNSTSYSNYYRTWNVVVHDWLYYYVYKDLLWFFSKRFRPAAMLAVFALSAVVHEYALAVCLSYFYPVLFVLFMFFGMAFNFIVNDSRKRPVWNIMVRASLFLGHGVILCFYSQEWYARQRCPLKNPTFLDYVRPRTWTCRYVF
Procedure, shortened: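 Rat adrenal 1000g supernatant (microsomal ACAT) in 0.2 M KH2PO4 pH 7.4 with BSA; test compound at final 5.2 µg/mL, preincubated 37 °C 10 min; [14C]oleoyl-CoA (0.4 µCi) added, 37 °C 30 min. Cholesteryl ester separated by TLC, scintillation counted; mean percent inhibition against compound-free control.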

Oryctolagus cuniculus [5] = assay: Compound was evaluated for rabbit serum cholesterol level at dose 110 mg/kg per day on day 0; format: functional; procedure, shortened: as §1
Oryctolagus cuniculus [6] = assay: Compound was evaluated for rabbit serum cholesterol level at dose 110 mg/kg per day on day 7; format: functional; procedure, shortened: as §1
Oryctolagus cuniculus [7] = assay: Compound was evaluated for rabbit serum cholesterol level at dose 35 mg/kg per day on day 7; format: functional; procedure, shortened: as §1
Oryctolagus cuniculus [8] = assay: Compound was evaluated for rabbit serum cholesterol level at dose 35 mg/kg per day on day 21; format: functional; procedure, shortened: as §1
[9] = target: T1, Sterol O-acyltransferase 1 (Rattus norvegicus); assay: Liver hypolipidemic activity in rats; format: functional
Procedure, shortened: (§2)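 Male CD-1 Sprague-Dawley rats, 140–150 g, fed 1% cholesterol/0.5% cholic acid diet with compound admixed at 0.01% (about 10 mg/kg/day) for 7 days. Serum and liver cholesterol measured by Technicon autoanalyzer methods; expressed as percent of control.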

[10] = target: T2, Sterol O-acyltransferase 1 (Rattus norvegicus, UniProt O70536); assay: In vitro inhibitory concentration against acyl coenzyme A:cholesterol acyltransferase derived from rat adrenals
T2 sequence (O70536 whole entry): T1 sequence (whole entry)
Procedure, shortened: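 Rat adrenal homogenate in 0.2 M KH2PO4 buffer pH 7.4, 1000g supernatant (microsomal fraction) as enzyme; preincubated with BSA and test compound at graded concentrations, 37 °C 10 min, then [14C]oleoyl-CoA 0.4 µCi, 37 °C 30 min. Lipids extracted, cholesteryl ester isolated by TLC and counted. Triplicate tubes per concentration; IC50 by linear regression of means.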

Oryctolagus cuniculus [11] = assay: Compound was evaluated for rabbit serum cholesterol level at dose 110 mg/kg per day on day 35; format: functional; procedure, shortened: as §1
Oryctolagus cuniculus [12] = assay: Compound was evaluated for rabbit serum cholesterol level at dose 35 mg/kg per day on day 35; format: functional; procedure, shortened: as §1
[13] = target: T1, Sterol O-acyltransferase 1 (Rattus norvegicus); assay: Serum hypolipidemic activity in rats; format: functional; procedure, shortened: as §2
Oryctolagus cuniculus [14] = assay: Compound was evaluated for rabbit serum cholesterol level at dose 35 mg/kg per day on day 0; format: functional; procedure, shortened: as §1
Oryctolagus cuniculus [15] = assay: Compound was evaluated for rabbit serum cholesterol level at dose 11 mg/kg per day on day 21; format: functional; procedure, shortened: as §1
Oryctolagus cuniculus [16] = assay: Compound was evaluated for rabbit serum cholesterol level at dose 11 mg/kg per day on day 0; format: functional; procedure, shortened: as §1
[17] = target: T1, Sterol O-acyltransferase 1 (Rattus norvegicus); assay: In vitro percentage inhibition against Acyl coenzyme A:cholesterol acyltransferase derived from rat adrenals; conditions: concentration not given here

With CCCCN(Cc1ccccc1)C(=O)Nc1ccc(C)cc1C as the compound, how does the SC (Oryctolagus cuniculus [1]) read?
Its SC is 722 mg/dL.

What about the SC (Oryctolagus cuniculus [2]) of the same compound?
Its SC is 343 mg/dL.

What about the SC (Oryctolagus cuniculus [3]) of the same compound?
Its SC is 340 mg/dL.

And the inhibition [4]?
The inhibition was 91%.

What about the SC (Oryctolagus cuniculus [5]) of the same compound?
The SC was 278 mg/dL.

And the SC (Oryctolagus cuniculus [6])?
Its SC is 230 mg/dL.

And the SC (Oryctolagus cuniculus [7])?
Its SC is 255 mg/dL.

And the SC (Oryctolagus cuniculus [8])?
Its SC is 357 mg/dL.

And the LS [9]?
Its LS is 75%.

And the IC50 [10]?
The IC50 was 4.8 µM.

What about the SC (Oryctolagus cuniculus [11]) of the same compound?
The SC was 405 mg/dL.

And the SC (Oryctolagus cuniculus [12])?
Its SC is 488 mg/dL.

What about the SS [13] of the same compound?
The SS was 70%.

What about the SC (Oryctolagus cuniculus [14]) of the same compound?
The SC was 270 mg/dL.

What about the SC (Oryctolagus cuniculus [15]) of the same compound?
Its SC is 556 mg/dL.

What about the SC (Oryctolagus cuniculus [16]) of the same compound?
Its SC is 307 mg/dL.

Which LS [9] does the source give for CCCCCCCN(Cc1ccco1)C(=O)Nc1cc(C)c(C)cc1C here?
Its LS is 38%.

And the SS [13]?
Its SS is 44%.

And the inhibition [17]?
The inhibition was 94%.
